Lung fibro prol – blocks proliferation of human lung fibroblasts | LL 47 human lung fibroblast viability, ATP luminescence; stronger effect = lower value | viability, % at 10 µM | 1.1% of 85,000 active | AID 719;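 active means viability at or below 50% in the single dose screen; inactive means viability above 50%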;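 further: compound exposure lasted 72 h before the ATP readout; 100% = median luminescence of untreated cell-only wells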
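Benchmarks: Cell-only wells, no compound | Test system: LL 47 human lung fibroblasts, passage 12 or lower | Input: 1,150 cells/well | Measured by: CellTiter-Glo luminescence measuring cellular ATP | Medium: IMEM, 15% FBS supplement | Schedule: Overnight attachment after seeding, then 72 h compound exposure at 37 °C | Doses: Compound addition at 0.1% DMSO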
H69AR growth 86K – blocks growth of human H69AR lung tumor cells | H69AR lung tumor viability, ATP luminescence, 72 h; stronger effect = lower value | viability, % at 10 µM | 6% of 85,000 active;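 active means viability at or below 40%; inactive means viability above 40%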;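 further: multidrug resistant small cell line overexpressing MRP-1 efflux transporter; 100% = mean luminescence of untreated control wells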
PTEN del growth – growth suppressors of cells with PTEN tumor suppressor deletion; HCT116 PTEN-null viability, CellTiter-Glo, 60 h; stronger effect = lower value; viability, % at 10 µM; 1.2% of 140,000 active; AID 827;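 active means viability at or below a set limit, 4 SD under the median of all tested compounds, cut at about 3.7% in these data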;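 further: PTEN knockout HCT116 line with beta catenin targeted HCT116 as companion control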
HUVEC prolif 384 – blocks proliferation of human endothelial cells. HUVEC proliferation, CellTiter-Glo luminescence, 72 h; stronger effect = lower value. viability, % at 10 µM (by protocol). 1.1% of 86,000 active. AID 648;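 active means viability at or below 30%; inactive means viability above 30%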;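 further: 100% = median luminescence of DMSO-only cell control wells on each plate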
bCat KO growth – beta-catenin-lacking colon tumor cell growth suppression | HCT116 beta-catenin knockout viability, CellTiter-Glo, 60 h; stronger effect = lower value | viability, % at 10 µM | 1.5% of 140,000 active | AID 818;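 active means viability at or under a set limit, the compound median less 4 SD, cut at about 6% in these data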;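 further: 0% = Hyamine 1622 control at 20 µM and 100% = untreated cell control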
* marks the source's active call; other numbers are inactive results; · = no result shown. This excerpt belongs to a sample that is enriched for hits.

SMILES | Lung fibro prol | H69AR growth 86K | PTEN del growth | HUVEC prolif 384 | bCat KO growth
CC(C)(C)/C(O)=C(/C#N)c1nc2ccccc2[nH]1 | 94 | 83 | 89 | 99 | 88
O=S1(=O)C=C(Sc2nc3cc(Cl)ccc3o2)c2ccccc21 | · | · | 1.6* | · | 1.6*
COc1cc(/C=C/C(=O)N2C(=O)c3cccc(N)c3C2=O)cc(OC)c1OC | · | · | 9 | · | 4.5*
c1coc(CN(Cc2ccco2)c2ncnc3c2oc2ccccc23)c1 | 84 | 22* | 21 | 56 | 28
Clc1ccc(N2CCN(c3ncnc4c3oc3ccccc34)CC2)cc1 | 117 | 65 | · | 27* | ·
Cn1cc(CN2CCN(c3ccccc3)CC2)c2ccccc21 | 91 | 74 | 75 | 70 | 68
Cc1cc(C(=O)CSc2nc3ccccc3c(=O)n2C)c(C)n1Cc1ccc2c(c1)OCO2 | 81 | 25* | 15 | 24* | 7
CCCS(=O)(=O)c1nnnn1-c1cccc(OC)c1 | 12* | 1.1* | 1.3* | 32 | 1.4*
COCc1cc(=O)n2[nH]c(SC)nc2n1 | 106 | 82 | 94 | 104 | 87
Cc1ccc2c(c1)NC(=O)C(CC(=O)NCCCN1CCCCC1)O2 (stereo not drawn) | 101 | 89 | 99 | 91 | 97
CCOc1cc(S(=O)(=O)N(Cc2ccccc2)Cc2ccccc2)c(OCC)cc1-n1cnnn1 | 88 | 77 | 73 | 110 | 73
Cc1ccccc1Cn1ccc(-c2ccc(Cl)cc2)c(C#N)c1=O | · | · | 111 | · | 89
CN(C(=O)CN1CCC(NC(=O)C2CCCCC2)CC1)C1CCCCC1 | 100 | 92 | 97 | 87 | 92
Cc1cc2c(c(=O)n1CCN(C)C)C(c1ccncc1)C(C#N)=C(N)O2 (stereo not drawn) | 99 | 106 | 109 | 94 | 102
Cc1ccccc1C1CC(c2ccccc2OC(F)F)Nc2ncnn21 (stereo not drawn) | 94 | 0.6* | 87 | 98 | 97
O=C1[C@@H]2Cc3c([nH]c4ccccc34)[C@@H](c3ccccc3)N2C(=O)[C@@H]2Cc3c([nH]c4ccccc34)[C@@H](c3ccccc3)N12 | · | · | 1.5* | · | 1.4*
COc1ccc(-c2nn3c(-c4ccccc4)nnc3s2)cc1 | 91 | 35* | 80 | 73 | 91
COc1cc(CNCc2ccccn2)ccc1OCC(N)=O | · | · | 102 | · | 110
CCOc1ccc(N(CC(=O)Nc2cccc(F)c2)S(=O)(=O)c2c(C)noc2C)cc1 | 75 | 30* | 66 | 86 | 64
CC1C/C(=C\c2cccnc2)C(=O)/C(=C/c2cccnc2)C1 (stereo not drawn) | · | · | 2.1* | · | 2.7*
COc1ccccc1NC(=O)N1CCCC1C(=O)NCc1ccccc1 (stereo not drawn) | · | · | 108 | · | 97
C=CCc1ccccc1OCC(O)CN1CCN(CCN2C(=O)c3cccc4cccc(c34)C2=O)CC1 (stereo not drawn) | · | · | 3.7* | · | 2.4*
O=C1NC(c2ccccn2)Nc2sc3c(c21)CCC3 (stereo not drawn) | 84 | 43 | 1.8* | 72 | 3.8*
Cc1onc(-c2ccccc2Cl)c1C(=O)N1CCN(c2cccc(Cl)c2)CC1 | 54 | 28* | 15 | 52 | 22
COc1ccc(C(=O)/C=C/c2cn(CN3CCN(C)CC3)c3ccccc23)cc1 | 101 | 22* | 33 | 78 | 14
SMILES | Lung fibro prol | H69AR growth 86K | PTEN del growth | HUVEC prolif 384 | bCat KO growth
CCc1ccc(OCC(=O)NC(NC(=S)Nc2ccccc2)C(Cl)(Cl)Cl)cc1 (stereo not drawn) | · | · | 8 | · | 2.4*
O=C(O)C1[C@H]2C(=O)N(Cc3cccs3)C[C@]23C=C[C@H]1O3 (stereo partly drawn) | 100 | 102 | 105 | 91 | 102
Cc1onc(-c2ccccc2Cl)c1C(=O)NCc1ccccn1 | 102 | 96 | 101 | 103 | 94
c1cncc(-c2nnc(-c3cccnc3)nn2)c1 | 59 | 3.7* | 1.6* | 3.9* | 1.7*
CCC(=O)N1c2ccc(S(=O)(=O)CCC(=O)NCc3cccs3)cc2CC1C (stereo not drawn) | 90 | 30* | 82 | 76 | 82
CN(C)CCCN1c2ccccc2Sc2ccc(C(F)(F)F)cc21 | 41* | 1.5* | 13 | 47 | 11
Cc1[nH]c2ccccc2c1CCNC(=O)c1ccc2c(c1[N+](=O)[O-])C(=O)c1ccccc1C2=O | · | · | 11 | · | 2.3*
CCOC(=O)c1c(C)[nH]c(C(=O)OCC(=O)Nc2cc(C)c(Cl)cc2OC)c1C | · | · | 1.5* | · | 1.6*
Cn1c(CNC(=O)c2ccco2)nnc1SCC(=O)N1c2ccccc2Sc2ccccc21 | 106 | 89 | 92 | 88 | 85
c1ccc(Nc2nc(N3CCCCC3)nc(N3CCCCC3)n2)cc1 | 92 | 91 | 86 | 87 | 81
